Values after ≈ are worked out from the molar mass of the structure shown.
Experiments:
[1] = Minimum effective dose required for the inhibition of Escherichia coli gyrase
[2] = system: Pseudomonas aeruginosa; assay: Minimum inhibitory concentration against Pseudomonas aeruginosa IAI, measured in Muller-Hinton (MH) solid media; format: functional
[3] = system: Pseudomonas aeruginosa; assay: Minimum inhibitory concentration against Pseudomonas aeruginosa IAI measured in succinate (SC) liquid media; format: functional
[4] = system: Pseudomonas aeruginosa; assay: Minimum inhibitory concentration against Pseudomonas aeruginosa IAI, measured in Muller-Hinton (MH) liquid media; format: functional
Procedure, shortened: (§1)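 Broth microdilution in Müller-Hinton medium, highest final concentration generally 64 µg/mL, final inoculum 10^6 cells/mL, 18 h at 37 °C. […] Adducts expressed as µg/mL quinolone equivalents.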

[5] = system: Pseudomonas aeruginosa; assay: Minimum inhibitory concentration against Pseudomonas aeruginosa ATCC 27853 measured in succinate (SC) solid media; format: functional
[6] = system: Pseudomonas aeruginosa; assay: Minimum inhibitory concentration against Pseudomonas aeruginosa IAI measured in succinate (SC) solid media; format: functional
[7] = system: Pseudomonas aeruginosa; assay: Minimum inhibitory concentration against Pseudomonas aeruginosa ATCC 15692 measured in Muller-Hinton (MH) solid media; format: functional
[8] = system: Pseudomonas aeruginosa; assay: Minimum inhibitory concentration against Pseudomonas aeruginosa ATCC 27853 measured in Muller-Hinton (MH) liquid media; format: functional
[9] = system: Pseudomonas aeruginosa; assay: Minimum inhibitory concentration against Pseudomonas aeruginosa ATCC 27853 measured in Muller-Hinton (MH) solid media; format: functional
[10] = system: Pseudomonas aeruginosa; assay: Minimum inhibitory concentration against Pseudomonas aeruginosa ATCC 27853 measured in succinate (SC) liquid media; format: functional
[11] = system: Pseudomonas aeruginosa; assay: Minimum inhibitory concentration against Pseudomonas aeruginosa K690, measured in Muller-Hinton (MH) solid media; format: functional
[12] = system: Pseudomonas aeruginosa; assay: Minimum inhibitory concentration against Pseudomonas aeruginosa ATCC 15692 measured in Muller-Hinton (MH) liquid media; format: functional
Procedure, shortened: as §1

[13] = system: Pseudomonas aeruginosa; assay: Minimum inhibitory concentration against Pseudomonas aeruginosa ATCC 15692 measured in succinate (SC) solid media; format: functional
[14] = system: Pseudomonas aeruginosa; assay: Minimum inhibitory concentration against Pseudomonas aeruginosa ATCC 15692 measured in succinate (SC) liquid media; format: functional
[15] = system: Pseudomonas aeruginosa; assay: Minimum inhibitory concentration against Pseudomonas aeruginosa K690, measured in succinate (SC) solid media; format: functional

SMILES | MED [1] [µg/mL] | MIC [2] [µg/mL] | MIC [5] [µg/mL] | MIC [6] [µg/mL] | MIC [7] [µg/mL] | MIC [9] [µg/mL] | MIC [11] [µg/mL] | MIC [13] [µg/mL] | MIC [15] [µg/mL] | MIC [3] [µg/mL] | MIC [4] [µg/mL] | MIC [8] [µg/mL] | MIC [10] [µg/mL] | MIC [12] [µg/mL] | MIC [14] [µg/mL]
C[C@H](O)[C@@H]1NC(=O)[C@H](CCCN(O)C=O)NC(=O)[C@@H](NC(=O)[C@](C)(CCCN(O)C=O)NC(=O)[C@@H](CO)NC(=O)[C@H](CCCN=C(N)N)NC(=O)[C@H](CO)NC(=O)[C@@H]2CCNc3c(NC(=O)CCC(=O)NCCNC(=O)CCC(=O)N4CCN(c5cc6nc7c(cc6cc5F)c(=O)c(C(=O)O)cn7C)CC4)cc4cc(O)c(O)cc4[n+]32)CCCCNC(=O)[C@@H]([C@H](C)O)NC1=O | 25 | – | – | – | – | – | – | – | – | – | – | – | – | – | –
C[C@H](O)[C@@H]1NC(=O)[C@H](CCCN(O)C=O)NC(=O)[C@@H](NC(=O)[C@](C)(CCCN(O)C=O)NC(=O)[C@@H](CO)NC(=O)[C@H](CCCN=C(N)N)NC(=O)[C@@H](CO)NC(=O)[C@@H]2CCNc3c(NC(=O)CCC(=O)NCCNC(=O)CCC(=O)OCOC(=O)N4CCN(c5cc6nc7c(cc6cc5F)c(=O)c(C(=O)O)cn7C)CC4)cc4cc(O)c(O)cc4[n+]32)CCCCNC(=O)[C@@H]([C@H](C)O)NC1=O | 25 | – | – | – | – | – | – | – | – | – | – | – | – | – | –
Cn1cc(C(=O)O)c(=O)c2cc3cc(F)c(N4CCNCC4)cc3nc21 | 4 | 16 (≈ 44.9 µM) | 8 (≈ 22.4 µM) | 16 (≈ 44.9 µM) | 8 (≈ 22.4 µM) | 16 (≈ 44.9 µM) | 32 (≈ 89.8 µM) | 4 (≈ 11.2 µM) | 16 (≈ 44.9 µM) | 32 (≈ 89.8 µM) | 16 (≈ 44.9 µM) | 32 (≈ 89.8 µM) | > 64 | 16 (≈ 44.9 µM) | 64 (≈ 180 µM)
C[C@@H](O)[C@@H]1NC(=O)[C@H](CCCN(O)C=O)NC(=O)[C@@H](NC(=O)[C@](C)(CCCN(O)C=O)NC(=O)[C@@H](CO)NC(=O)[C@H](CCCN=C(N)N)NC(=O)[C@@H](CO)NC(=O)[C@@H]2CCNc3c(NC(=O)CCC(=O)NCCNC(=O)CCC(=O)OCOC(=O)N4CCN(c5cc6nc7c(cc6cc5F)c(=O)c(C(=O)O)cn7C)CC4)cc4cc(O)c(O)cc4[n+]32)CCCCNC(=O)[C@H]([C@@H](C)O)NC1=O [BENZONAPHTHYRIDONE BPL ADDUCT] | – | 16 | 4 | 1 | 8 | 64 | 32 | 1 | 8 | 2 | 8 | 32 | 32 | 4 | 2
C[C@@H](O)[C@@H]1NC(=O)[C@H](CCCN(O)C=O)NC(=O)[C@@H](NC(=O)[C@](C)(CCCN(O)C=O)NC(=O)[C@@H](CO)NC(=O)[C@H](CCCN=C(N)N)NC(=O)[C@@H](CO)NC(=O)[C@@H]2CCNc3c(NC(=O)CCC(=O)NCCNC(=O)CCC(=O)N4CCN(c5cc6nc7c(cc6cc5F)c(=O)c(C(=O)O)cn7C)CC4)cc4cc(O)c(O)cc4[n+]32)CCCCNC(=O)[C@H]([C@@H](C)O)NC1=O | – | 32 | 8 | 8 | 16 | > 64 | 64 | 8 | 4 | – | – | – | – | – | –
CCn1cc(C(=O)O)c(=O)c2cc(F)c(N3CCNCC3)cc21 [NORFLOXACIN] | – | 1 (≈ 3.13 µM) | 0.25 (≈ 0.783 µM) | 0.03 (≈ 0.0939 µM) | 0.25 (≈ 0.783 µM) | 2 (≈ 6.26 µM) | 8 (≈ 25.1 µM) | 0.06 (≈ 0.188 µM) | 4 (≈ 12.5 µM) | 0.25 (≈ 0.783 µM) | 1 (≈ 3.13 µM) | 4 (≈ 12.5 µM) | 2 (≈ 6.26 µM) | 1 (≈ 3.13 µM) | 0.25 (≈ 0.783 µM)

Continued, in another order:

MED [1] [µg/mL] | MIC [2] [µg/mL] | MIC [5] [µg/mL] | MIC [6] [µg/mL] | MIC [7] [µg/mL] | MIC [9] [µg/mL] | MIC [11] [µg/mL] | MIC [13] [µg/mL] | MIC [15] [µg/mL] | SMILES | MIC [3] [µg/mL] | MIC [4] [µg/mL] | MIC [8] [µg/mL] | MIC [10] [µg/mL] | MIC [12] [µg/mL] | MIC [14] [µg/mL]
50 | – | – | – | – | – | – | – | – | CCn1cc(C(=O)O)c(=O)c2cc(F)c(N3CCN(C(=O)CCC(=O)NCCNC(=O)CCC(=O)Nc4cc5cc(O)c(O)cc5[n+]5c4NCC[C@H]5C(=O)N[C@@H](CO)C(=O)N[C@@H](CCCN=C(N)N)C(=O)N[C@H](CO)C(=O)N[C@@](C)(CCCN(O)C=O)C(=O)N[C@H]4CCCCNC(=O)[C@@H]([C@H](C)O)NC(=O)[C@H]([C@H](C)O)NC(=O)[C@H](CCCN(O)C=O)NC4=O)CC3)cc21 | – | – | – | – | – | –
– | 32 | 8 | 4 | 8 | > 64 | 32 | 2 | 8 | CCn1cc(C(=O)O)c(=O)c2cc(F)c(N3CCN(C(=O)CCC(=O)NCCNC(=O)CCC(=O)Nc4cc5cc(O)c(O)cc5[n+]5c4NCC[C@H]5C(=O)N[C@H](CO)C(=O)N[C@@H](CCCN=C(N)N)C(=O)N[C@H](CO)C(=O)N[C@@](C)(CCCN(O)C=O)C(=O)N[C@H]4CCCCNC(=O)[C@H]([C@@H](C)O)NC(=O)[C@H]([C@@H](C)O)NC(=O)[C@H](CCCN(O)C=O)NC4=O)CC3)cc21 | – | – | – | – | – | –
– | 4 | 8 | 2 | 2 | 16 | 16 | 2 | 16 | CCn1cc(C(=O)O)c(=O)c2cc(F)c(N3CCN(C(=O)OCOC(=O)CCC(=O)NCCNC(=O)CCC(=O)Nc4cc5cc(O)c(O)cc5[n+]5c4NCC[C@H]5C(=O)N[C@H](CO)C(=O)N[C@@H](CCCN=C(N)N)C(=O)N[C@H](CO)C(=O)N[C@@](C)(CCCN(O)C=O)C(=O)N[C@H]4CCCCNC(=O)[C@H]([C@@H](C)O)NC(=O)[C@H]([C@@H](C)O)NC(=O)[C@H](CCCN(O)C=O)NC4=O)CC3)cc21 | 0.5 | 4 | 16 | 8 | 2 | 0.5
50 | – | – | – | – | – | – | – | – | CCn1cc(C(=O)O)c(=O)c2cc(F)c(N3CCN(C(=O)OCOC(=O)CCC(=O)NCCNC(=O)CCC(=O)Nc4cc5cc(O)c(O)cc5[n+]5c4NCC[C@H]5C(=O)N[C@@H](CO)C(=O)N[C@@H](CCCN=C(N)N)C(=O)N[C@H](CO)C(=O)N[C@@](C)(CCCN(O)C=O)C(=O)N[C@H]4CCCCNC(=O)[C@@H]([C@H](C)O)NC(=O)[C@H]([C@H](C)O)NC(=O)[C@H](CCCN(O)C=O)NC4=O)CC3)cc21 | – | – | – | – | – | –

Reference: ChEMBL document CHEMBL1134513, “Synthesis and activities of pyoverdin-quinolone adducts: a prospective approach to a specific Therapy against Pseudomonas aeruginosa” (2001)
